HIV Env fusion: HIV envelope-mediated fusion inhibition; inhibition, % at 12.3 µM; HeLa-JRFL Env/CEM21 cell fusion, luciferase; AID 651610; actives 1.1% (n = 360,000);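 active means mean replicate inhibition score of at least 50 and every replicate individually at or above 50; inconclusive means only one of the two criteria met; inactive means mean below 50 and not all replicates reaching 50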;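 further: 0% = plate neutral controls and 100% = maraviroc near 300 nM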
Cneo AK release: causes C. neoformans cell lysis; AID 651654; adenylate kinase release luminescence, 4 h; normalised: neutral wells 0, clomiphene wells 100; lysis activity, % at 15 µM; actives 0.2% (n = 360,000);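 active means mean lysis activity across replicates of at least 80%, whatever share of replicates individually reach that level; inactive means mean lysis activity below 80%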
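Assay system: Cryptococcus neoformans yeast cells / Dosing: single-point compound dose / Timing: 4 h at 37 °C static, read 1 h later / Measured by: luminescence of released adenylate kinase using an AK detection reagent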
GSIS activator: primary screen for activators of insulin secretion dependent on glucose, INS-1E cells, GLuc reporter luminescence | AID 743287 | activation, % at 16.6 µM | actives 0.61% (n = 370,000) | INS-1E GLuc reporter insulin secretion, 2-3 h;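 active means lowest replicate activation of at least 40%, so every replicate reaches that level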;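 further: 0% = median of neutral control wells and 100% = median of IBMX positive control wells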
CDK5 p35 inh: CDK5/p35 (human) kinase inhibition; Q00535+Q15078; Recombinant CDK5/p35, ADP-Glo luminescence, 60 min; inhibition, % at 10 µM; actives 0.01% (n = 330,000); AID 488839;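 active means highest replicate inhibition of at least 50% and at least 75% of replicates reaching 50%; inconclusive means only one of the two criteria met; inactive means both criteria failed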;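 further: plate controls were DMSO neutral control for no effect and GW8510 at 10 µM for full effect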
dFosB act: enhances mouse delta FosB homodimer DNA binding | P13346 | purified delta FosB, TAMRA-CDK5 oligo fluorescence polarization; percent of positive-control signal above neutral wells | activation, % at 25 µM | actives 0.99% (n = 340,000) | AID 493131;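 active means mean activation above about 17%, with every replicate also reaching it, limit read from the data, passing the limit was not always enough; inconclusive means only one of the two conditions met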
Target sequence (P13346 whole entry, looked up): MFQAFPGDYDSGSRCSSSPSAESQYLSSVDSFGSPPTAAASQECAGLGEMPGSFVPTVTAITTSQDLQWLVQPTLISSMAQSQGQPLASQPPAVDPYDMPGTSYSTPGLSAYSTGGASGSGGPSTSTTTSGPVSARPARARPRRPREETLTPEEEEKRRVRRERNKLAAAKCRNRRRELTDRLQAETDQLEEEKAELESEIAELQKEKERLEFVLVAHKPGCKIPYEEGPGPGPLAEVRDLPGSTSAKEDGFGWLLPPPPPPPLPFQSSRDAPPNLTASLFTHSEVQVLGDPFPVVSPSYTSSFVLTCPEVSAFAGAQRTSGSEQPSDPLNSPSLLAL
PAX8 reporter: inhibitors of PAX8 transcriptional activity in RMG-I cells; RMG-I TPO-luciferase reporter, SteadyGlo, 24 h; inhibition, % at 12.6 µM; actives 1.2% (n = 360,000);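 active means mean replicate inhibition at least 60% with every replicate also reaching 60%; inconclusive means only one of the two criteria is met; inactive means mean below 60% and not all replicates reaching 60%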;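 further: luciferase light reporting Pax8 driven TPO promoter activity; plate controls were median of neutral control wells for no effect and mitoxantrone controls for full effect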
Numbers without * were called inactive; [ ] = dose if it differs, or a comment. In the library only some 2.9% were active in any assay of this set; here they are far more common.

COC(=O)c1cnn(-c2nc(-c3ccccc3)cs2)c1N was read as HIV Env fusion -58, Cneo AK release -1, GSIS activator 45*, CDK5 p35 inh 1, dFosB act -5 and PAX8 reporter -94.
For Cc1nc2ccccc2cc1OCc1ccc(Cl)cc1 the results were HIV Env fusion 27, Cneo AK release 0, CDK5 p35 inh 0, dFosB act -5 and PAX8 reporter -55.
`CC(C)NC(=O)Nc1ccc2c(c1)C(=O)N([C@@H](C)CO)C[C@@H](C)[C@@H](CN(C)C(=O)CCC(F)(F)F)OCCCC[C@@H](C)O2` gave HIV Env fusion 86*[16.7 µM], Cneo AK release -1, GSIS activator 27 and PAX8 reporter 10.
Screening CCOC(=O)C1=C(COC(=O)/C=C/c2ccc(OC)c(OC)c2)NC(=O)NC1C (configuration not stated) returned HIV Env fusion -5, Cneo AK release -1, GSIS activator 31, CDK5 p35 inh -1, dFosB act -5 and PAX8 reporter -7.
Screening O=C1C=C(NCc2ccccc2)CCC1 returned HIV Env fusion 6, Cneo AK release -6, GSIS activator 18, CDK5 p35 inh 1, dFosB act 3 and PAX8 reporter 74*.
For Cc1noc(C)c1NC(=O)N(C)C[C@H]1Oc2ccc(NS(=O)(=O)c3ccc(F)cc3)cc2C(=O)N([C@H](C)CO)C[C@H]1C the results were Cneo AK release -13 and GSIS activator 2.
For COc1ccc(S(=O)(=O)N2C[C@H](O)COC[C@@H]3O[C@@H](CC(=O)NCCCN4CCOCC4)CC[C@H]32)cc1 the results were Cneo AK release -1, GSIS activator 5 and PAX8 reporter -12.
C[C@@H]1CN([C@H](C)CO)S(=O)(=O)c2ccc(C#Cc3ccc(F)cc3)cc2O[C@H]1CN(C)C(=O)NC1CCCCC1 was read as HIV Env fusion 39[16.7 µM], Cneo AK release -9, GSIS activator -6 and PAX8 reporter 98*.
`O=C(NC1CCCCC1)c1cccnc1Sc1ccccc1Cl` gave HIV Env fusion 9, Cneo AK release 7, GSIS activator 20, CDK5 p35 inh 0, dFosB act -12 and PAX8 reporter 4.
Screening CCCOC(=O)Nc1ccc(S(=O)(=O)Nc2ncccn2)cc1 returned HIV Env fusion 7, Cneo AK release 4, GSIS activator 54*, CDK5 p35 inh 0, dFosB act 2 and PAX8 reporter -6.
Cc1ccc(CSCCNC(=O)CN(c2cccc([N+](=O)[O-])c2)S(C)(=O)=O)cc1 was read as HIV Env fusion 55*, GSIS activator 5, CDK5 p35 inh 0, dFosB act -7 and PAX8 reporter 4.
For Nc1cc(C(=O)OCC(=O)N2CCCC2)ccc1Cl the results were Cneo AK release -1, CDK5 p35 inh 1 and dFosB act -9.
For O=C(NCc1ccco1)c1cccc2ccccc12 the results were Cneo AK release 1, CDK5 p35 inh 1 and dFosB act 7.
Screening CCOC(=O)Cc1nn(Cc2ccccc2)c(=O)c2ccccc12 returned HIV Env fusion 20, GSIS activator 89*, CDK5 p35 inh -2, dFosB act -6 and PAX8 reporter -7.
`COc1ccc(S(=O)(=O)Nc2ccc3c(c2)C(=O)N([C@@H](C)CO)C[C@@H](C)[C@@H](CN(C)Cc2ccc(Cl)c(Cl)c2)OCCCC[C@@H](C)O3)cc1` gave GSIS activator -12 and PAX8 reporter 48.
Nc1nonc1-n1nnc(C(=O)N/N=C/C=C/c2ccccc2)c1CSC1=NCCS1 was read as HIV Env fusion -2, Cneo AK release -2, GSIS activator -9 and PAX8 reporter -2.
